Measured values taken from ChEMBL document CHEMBL3102776, “Synthesis and biological evaluation of farnesylthiosalicylamides as potential anti-tumor agents” (Bioorg Med Chem, 2014).
pIC50: −log10 of the molar value. Values after ≈ are worked out from the molar mass of the structure shown. Each block holds one molecule with its values, some of them ahead of it. Active and inactive are the calls of the source. The calls are words filed in the database; no cut-off is given here.

Assays:
[1] = Cytotoxicity against human SGC7901 cells after 48 hrs by MTT assay; type: functional, cell-based; settings: SGC-7901, 48 h
Method in brief: (§1)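 Cells seeded at 10⁴ per well in DMEM with 10% FBS and grown overnight. Compound at a range of concentrations for 48 h, in triplicate. MTT (5 mg mL⁻¹ stock) added for the last 4 h, formazan dissolved in DMSO, absorbance read at 570 nm. Percent inhibition used to derive IC50. Values are mean ± SEM of at least three independent experiments.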

SK-OV-3 = assay: Cytotoxicity against human SKOV3 cells after 48 hrs by MTT assay; type: functional, cell-based; settings: SK-OV-3, 48 h; method in brief: as §1
EJ = assay: Cytotoxicity against human EJ cells after 48 hrs by MTT assay; type: functional, cell-based; method in brief: as §1
[2] = Cytotoxicity against human PANC1 cells after 48 hrs by MTT assay; type: functional, cell-based; settings: PANC-1, 48 h; method in brief: as §1
SMMC-7721 [3] = assay: Cytotoxicity against human SMMC7721 cells after 48 hrs by MTT assay; type: functional, cell-based; settings: SMMC-7721, 48 h; method in brief: as §1
MCF7 = assay: Cytotoxicity against human MCF7 cells after 48 hrs by MTT assay; type: functional, cell-based; settings: MCF7, 48 h; method in brief: as §1
[4] = Cytotoxicity against human H460 cells after 48 hrs by MTT assay; type: functional, cell-based; settings: NCI-H460, 48 h; method in brief: as §1
SMMC-7721 [5] = assay: Induction of apoptosis in human SMMC7721 cells assessed as viable cells at 6 uM after 48 hrs by annexin V-FITC/propidium iodide staining-based flow cytometry (reference value: 93.81%); type: functional; settings: SMMC-7721, 48 h, read-out: Activity
SMMC-7721 [6] = assay: Inhibition of Ras in human SMMC7721 cells assessed as reduction in phosphorylated ERK1 level at 12 uM after 8 hrs by immunoblotting analysis; type: cell-based
Method in brief: (§2)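 SMMC-7721 cells at 1.5 × 10⁵/mL treated with 3.0, 6.0 or 12 µmol/L compound or vehicle for 8 h. Cells lysed, 50 µg protein per lane run on 12% SDS–PAGE gels. Blots probed for total and phospho-ERK1/2 (Thr202/Tyr204), total and phospho-Akt (Ser473), and β-actin. Densitometry relative to β-actin. Means ± SEM of three experiments.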

SMMC-7721 [7] = assay: Induction of apoptosis in human SMMC7721 cells assessed as reduction in Bcl2 level after 48 hrs by Western blotting analysis; type: functional, cell-based
SMMC-7721 [8] = assay: Inhibition of Ras in human SMMC7721 cells assessed as reduction in phosphorylated Akt level at 12 uM after 8 hrs by immunoblotting analysis; type: cell-based; method in brief: as §2
[9] = Lipophilicity, log P of the compound in 10% PEG400 aqueous solution; type: physicochemical
SMMC-7721 [10] = assay: Inhibition of Ras in human SMMC7721 cells assessed as reduction in phosphorylated ERK1 level after 8 hrs by immunoblotting analysis; type: cell-based; method in brief: as §2
SMMC-7721 [11] = assay: Induction of apoptosis in human SMMC7721 cells assessed as late apoptotic cells at 12 uM after 48 hrs by annexin V-FITC/propidium iodide staining-based flow cytometry (reference value: 1.55%); type: functional
SMMC-7721 [12] = assay: Induction of apoptosis in human SMMC7721 cells assessed as necrotic cells at 6 uM after 48 hrs by annexin V-FITC/propidium iodide staining-based flow cytometry (reference value: 0.77%); type: functional
SMMC-7721 [13] = assay: Induction of apoptosis in human SMMC7721 cells assessed as increase in caspase-3 level after 48 hrs by Western blotting analysis; type: functional, cell-based
Method in brief: (§3)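 SMMC-7721 cells treated with or without compound at several concentrations for 48 h. Lysates immunoblotted for Bax, Bcl-2 and caspase-3, with β-actin as loading control. Band levels relative to β-actin quantified by densitometric scanning. Means ± SEM from three separate experiments.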

SMMC-7721 [14] = assay: Induction of apoptosis in human SMMC7721 cells assessed as late apoptotic cells at 3 uM after 48 hrs by annexin V-FITC/propidium iodide staining-based flow cytometry (reference value: 1.55%); type: functional
SMMC-7721 [15] = assay: Induction of apoptosis in human SMMC7721 cells assessed as late apoptotic cells at 6 uM after 48 hrs by annexin V-FITC/propidium iodide staining-based flow cytometry (reference value: 1.55%); type: functional
SMMC-7721 [16] = assay: Inhibition of Ras in human SMMC7721 cells assessed as reduction in phosphorylated Akt level after 8 hrs by immunoblotting analysis; type: cell-based; method in brief: as §2
SMMC-7721 [17] = assay: Induction of apoptosis in human SMMC7721 cells assessed as viable cells at 12 uM after 48 hrs by annexin V-FITC/propidium iodide staining-based flow cytometry (reference value: 93.81%); type: functional; settings: SMMC-7721, 48 h, read-out: Activity
SMMC-7721 [18] = assay: Inhibition of Ras in human SMMC7721 cells assessed as reduction in phosphorylated ERK2 level after 8 hrs by immunoblotting analysis; type: cell-based; method in brief: as §2
SMMC-7721 [19] = assay: Induction of apoptosis in human SMMC7721 cells assessed as early apoptotic cells at 12 uM after 48 hrs by annexin V-FITC/propidium iodide staining-based flow cytometry (reference value: 3.87%); type: functional
SMMC-7721 [20] = assay: Induction of apoptosis in human SMMC7721 cells assessed as early apoptotic cells at 6 uM after 48 hrs by annexin V-FITC/propidium iodide staining-based flow cytometry (reference value: 3.87%); type: functional
SMMC-7721 [21] = assay: Induction of apoptosis in human SMMC7721 cells assessed as viable cells at 3 uM after 48 hrs by annexin V-FITC/propidium iodide staining-based flow cytometry (reference value: 93.81%); type: functional; settings: SMMC-7721, 48 h, read-out: Activity
SMMC-7721 [22] = assay: Induction of apoptosis in human SMMC7721 cells after 48 hrs by annexin V-FITC/propidium iodide staining-based flow cytometry; type: functional, cell-based
SMMC-7721 [23] = assay: Induction of apoptosis in human SMMC7721 cells assessed as necrotic cells at 12 uM after 48 hrs by annexin V-FITC/propidium iodide staining-based flow cytometry (reference value: 0.77%); type: functional
SMMC-7721 [24] = assay: Inhibition of Ras in human SMMC7721 cells assessed as reduction in phosphorylated ERK2 level at 12 uM after 8 hrs by immunoblotting analysis; type: cell-based; method in brief: as §2
[25] = Aqueous solubility of the compound in 10% PEG400 aqueous solution after 24 hrs by HPLC analysis; type: physicochemical
Method in brief: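 Roughly 20.0 mg of solid in 5 mL of 10% PEG400 in water. Sonicated 10 min, then stirred 24 h at 25 °C in a water bath. Centrifuged 10 min at 10,000 rpm and the supernatant passed through a microporous membrane. Concentration measured by HPLC against a standard curve.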

SMMC-7721 [26] = assay: Induction of apoptosis in human SMMC7721 cells assessed as early apoptotic cells at 3 uM after 48 hrs by annexin V-FITC/propidium iodide staining-based flow cytometry (reference value: 3.87%); type: functional
SMMC-7721 [27] = assay: Induction of apoptosis in human SMMC7721 cells assessed as necrotic cells at 3 uM after 48 hrs by annexin V-FITC/propidium iodide staining-based flow cytometry (reference value: 0.77%); type: functional
SMMC-7721 [28] = assay: Induction of apoptosis in human SMMC7721 cells assessed as increase in Bax level after 48 hrs by Western blotting analysis; type: functional, cell-based; method in brief: as §3

Structure (SMILES): CC(C)=CCC/C(C)=C/CC/C(C)=C/CSc1ccccc1C(=O)NCCNC(=O)c1ccccc1SC/C=C(\C)CC/C=C(\C)CCC=C(C)C
pIC50 [1]: < 4.30
pIC50 (SK-OV-3): < 4.30
pIC50 (EJ): < 4.30
pIC50 [2]: < 4.30
pIC50 (SMMC-7721 [3]): < 4.30
pIC50 (MCF7): < 4.30
pIC50 [4]: < 4.30

Structure (SMILES): CC(C)=CCC/C(C)=C/CC/C(C)=C/CSc1ccccc1C(=O)NCCCCCCNC(=O)c1ccccc1SC/C=C(\C)CC/C=C(\C)CCC=C(C)C
pIC50 [1]: < 4.30
pIC50 (SK-OV-3): < 4.30
pIC50 (EJ): 4.36
pIC50 [2]: < 4.30
pIC50 (SMMC-7721 [3]): < 4.30
pIC50 (MCF7): 4.39
pIC50 [4]: < 4.30

logP [9]: 4.85
solubility at 24 h [25]: 23.8 mg/mL (≈ 53.4 mM)
Structure (SMILES): CC(C)=CCC/C(C)=C/CC/C(C)=C/CSc1ccccc1C(=O)NCCOCCN
viability at 6 µM (SMMC-7721 [5]): 49.4%
pIC50 [1]: 5.12
Activity (SMMC-7721 [6]): Active
Activity (SMMC-7721 [7]): Dose-dependent effect
Activity (SMMC-7721 [8]): Active
Activity (SMMC-7721 [10]): Dose-dependent effect
Activity (SMMC-7721 [11]): 24.84%
Activity (SMMC-7721 [12]): 2.07%
Activity (SMMC-7721 [13]): Dose-dependent effect
Activity (SMMC-7721 [14]): 4.85%
Activity (SMMC-7721 [15]): 18.68%
Activity (SMMC-7721 [16]): Dose-dependent effect
pIC50 (SK-OV-3): 5.17
pIC50 (EJ): 5.21
viability at 12 µM (SMMC-7721 [17]): 15.3%
Activity (SMMC-7721 [18]): Dose-dependent effect
Activity (SMMC-7721 [19]): 59.67%
Activity (SMMC-7721 [20]): 29.84%
viability at 3 µM (SMMC-7721 [21]): 84%
pIC50 [2]: 5.42
Activity (SMMC-7721 [22]): Dose-dependent effect
Activity (SMMC-7721 [23]): 0.21%
Activity (SMMC-7721 [24]): Active
pIC50 (SMMC-7721 [3]): 5.24
Activity (SMMC-7721 [26]): 10.9%
Activity (SMMC-7721 [27]): 0.24%
pIC50 (MCF7): 5.14
Activity (SMMC-7721 [28]): Dose-dependent effect
pIC50 [4]: 5.16

logP [9]: 5.98
solubility at 24 h [25]: 18 mg/mL (≈ 40.6 mM)
Structure (SMILES): CC(C)=CCC/C(C)=C/CC/C(C)=C/CSc1ccccc1C(=O)NCCCCCN
pIC50 [1]: 5.13
pIC50 (SK-OV-3): 5.15
pIC50 (EJ): 5.01
pIC50 [2]: 5.12
pIC50 (SMMC-7721 [3]): 5.04
pIC50 (MCF7): 5.11
pIC50 [4]: 5.05

Structure (SMILES): CC(C)=CCC/C(C)=C/CC/C(C)=C/CSc1ccccc1C(=O)N1CCN(C(=O)c2ccccc2SC/C=C(\C)CC/C=C(\C)CCC=C(C)C)CC1
pIC50 [1]: < 4.30
pIC50 (SK-OV-3): < 4.30
pIC50 (EJ): < 4.30
pIC50 [2]: < 4.30
pIC50 (SMMC-7721 [3]): < 4.30
pIC50 (MCF7): < 4.30
pIC50 [4]: < 4.30

Structure (SMILES): CC(C)=CCC/C(C)=C/CC/C(C)=C/CSc1ccccc1C(=O)NCCCCN
pIC50 [1]: 4.95
pIC50 (SK-OV-3): 5.11
pIC50 (EJ): 4.88
pIC50 [2]: 4.98
pIC50 (SMMC-7721 [3]): 4.82
pIC50 (MCF7): 4.95
pIC50 [4]: 4.90

Structure (SMILES): CC(C)=CCC/C(C)=C/CC/C(C)=C/CSc1ccccc1C(=O)NCCOCCNC(=O)c1ccccc1SC/C=C(\C)CC/C=C(\C)CCC=C(C)C
pIC50 [1]: 4.36
pIC50 (SK-OV-3): 4.46
pIC50 (EJ): 4.56
pIC50 [2]: 4.53
pIC50 (SMMC-7721 [3]): 4.54
pIC50 (MCF7): 4.52
pIC50 [4]: 4.36

Structure (SMILES): CC(C)=CCC/C(C)=C/CC/C(C)=C/CSc1ccccc1C(=O)NCCN
pIC50 [1]: 4.47
pIC50 (SK-OV-3): 4.50
pIC50 (EJ): < 4.30
pIC50 [2]: < 4.30
pIC50 (SMMC-7721 [3]): 4.60
pIC50 (MCF7): 4.54
pIC50 [4]: 4.44
